From publication PMC7395825 (OncoTargets and therapy, 2020)
“And” between values parts separate entries of the source, which are not always exact repeats. Equal values may be shown once. Read-outs that look alike come from different tables or passages of the source. Each block holds one compound with its values, some of them ahead of it.

Columns and labels:
[1] = system: DLD-1 cancer cells; test: MTT assay, in vitro antiproliferative activity, DLD-1; type: cell-based, human; conditions: for TGI (total 100% growth inhibition): DLD-1, MTT, 48 hours of drug exposure; for GI50 / IC50: Homo sapiens, DLD-1, 48 h; for GI50: read-out: GI50 (50% growth inhibition); for IC50: read-out: IC50 (half maximal cytotoxic concentration)
Outline: (§1)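 Cells kept in ATCC-recommended medium with 10% FBS and 1% penicillin/streptomycin at 37°C, 5% CO2, seeded at 8×10^3 cells/well. After 24 h, exposed 48 h to test compound (DMSO stock 15 mM) at seven concentrations across 1–100 μM. Medium renewed, MTT added for 3 h, formazan dissolved in DMSO, absorbance read at 540 nm. […] Triplicate.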

[2] = system: HT-29 cancer cells; test: MTT assay, in vitro antiproliferative activity, HT-29; type: cell-based, human; conditions: for TGI (total 100% growth inhibition): HT-29, MTT, 48 hours of drug exposure, unit given; for GI50 / IC50: Homo sapiens, HT-29, 48 h; for GI50: read-out: GI50 (50% growth inhibition); for IC50: read-out: IC50 (half maximal cytotoxic concentration)
Outline: as §1

[3] = system: LoVo cancer cells; test: MTT assay, in vitro antiproliferative activity, LoVo; type: cell-based; conditions: Homo sapiens, 48 h; for GI50: read-out: GI50 (50% growth inhibition); for IC50: read-out: IC50 (half maximal cytotoxic concentration)
Outline: as §1

[4] = MTT assay, normal lung cells; type: cell-based, human; conditions: human, MRC5 normal lung cells
Outline: as §1

[5] = system: healthy lung (MRC5) cells; test: MTT assay, normal lung cells; type: cell-based, human; conditions: for GI50: Homo sapiens, MRC5, 48 h, read-out: GI50 (50% growth inhibition); for Selectivity: GI50, TGI and IC50 values, MRC5 cells versus cancer cell lines: MRC5 versus DLD-1, HT-29, LoVo
Outline: as §1

[6] = system: DLD-1 cancer cells; test: Flow cytometric analysis of apoptosis; type: cell-based, human; conditions: DLD-1, at IC50 concentration (KA39 9 μM, etoposide 27 μM)
[7] = system: HT-29 cancer cells; test: Flow cytometric analysis of cell cycle growth arrest; type: cell-based, human
Outline: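 HT-29 cells seeded in 6-well plates and grown 24 h at 37°C, 5% CO2. Medium renewed, then cells exposed to test compound for 24 h or 48 h at the stated levels, with untreated and etoposide-treated parallels. Cells trypsinised, washed and lysed in nuclei extraction buffer for 15 min in the dark. DNA stained with PI/RNase solution for 30–60 min in the dark. Flow cytometry, 1×10^4 events per sample, triplicate.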

[8] = biological target: topoisomerase II (Homo sapiens, UniProt P11388); test: DNA topoisomerase II assay; type: biochemical
Sequence of topoisomerase II (P11388 whole entry): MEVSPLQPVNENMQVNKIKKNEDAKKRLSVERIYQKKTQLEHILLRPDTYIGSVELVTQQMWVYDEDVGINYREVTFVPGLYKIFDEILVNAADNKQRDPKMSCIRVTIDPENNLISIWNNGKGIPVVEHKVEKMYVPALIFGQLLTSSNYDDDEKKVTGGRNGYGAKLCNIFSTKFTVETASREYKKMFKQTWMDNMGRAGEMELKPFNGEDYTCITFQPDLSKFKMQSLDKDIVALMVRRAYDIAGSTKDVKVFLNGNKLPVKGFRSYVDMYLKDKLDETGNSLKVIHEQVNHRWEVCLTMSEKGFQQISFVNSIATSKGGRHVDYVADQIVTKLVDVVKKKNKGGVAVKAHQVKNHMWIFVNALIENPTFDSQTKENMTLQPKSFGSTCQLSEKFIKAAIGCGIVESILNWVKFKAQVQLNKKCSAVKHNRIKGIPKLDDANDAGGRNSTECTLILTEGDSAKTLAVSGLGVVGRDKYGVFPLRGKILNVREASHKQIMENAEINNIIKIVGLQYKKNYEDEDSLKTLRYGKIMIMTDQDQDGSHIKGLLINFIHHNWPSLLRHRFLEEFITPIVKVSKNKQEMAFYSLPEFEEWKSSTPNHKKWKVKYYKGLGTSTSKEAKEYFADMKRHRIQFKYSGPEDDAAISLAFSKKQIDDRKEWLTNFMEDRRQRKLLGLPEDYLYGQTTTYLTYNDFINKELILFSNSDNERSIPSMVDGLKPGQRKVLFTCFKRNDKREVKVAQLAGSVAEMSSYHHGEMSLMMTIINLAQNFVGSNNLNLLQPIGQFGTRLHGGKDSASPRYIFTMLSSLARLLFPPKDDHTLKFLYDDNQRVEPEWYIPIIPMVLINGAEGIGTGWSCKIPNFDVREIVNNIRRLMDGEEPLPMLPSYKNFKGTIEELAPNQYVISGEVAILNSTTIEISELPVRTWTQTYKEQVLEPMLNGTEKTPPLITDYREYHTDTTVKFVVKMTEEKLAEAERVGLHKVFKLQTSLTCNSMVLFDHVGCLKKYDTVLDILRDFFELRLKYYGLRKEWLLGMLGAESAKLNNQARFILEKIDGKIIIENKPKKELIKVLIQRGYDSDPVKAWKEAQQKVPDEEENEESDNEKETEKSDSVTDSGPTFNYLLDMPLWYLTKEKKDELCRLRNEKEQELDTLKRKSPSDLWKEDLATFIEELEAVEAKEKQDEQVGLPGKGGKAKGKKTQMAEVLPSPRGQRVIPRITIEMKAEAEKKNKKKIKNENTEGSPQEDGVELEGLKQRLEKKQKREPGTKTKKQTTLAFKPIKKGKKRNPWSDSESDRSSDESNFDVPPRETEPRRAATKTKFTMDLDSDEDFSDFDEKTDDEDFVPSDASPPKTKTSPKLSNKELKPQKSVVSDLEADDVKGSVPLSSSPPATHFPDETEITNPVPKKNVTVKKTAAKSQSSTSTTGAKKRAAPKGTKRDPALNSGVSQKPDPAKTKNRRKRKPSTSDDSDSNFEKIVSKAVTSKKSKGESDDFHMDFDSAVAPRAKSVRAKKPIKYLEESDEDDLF

[9] = system: topIIα phosphorylation (Ser1106); test: TopIIα phosphorylation cell-based ELISA, LoVo; parameters: species or system human; conditions: for maximum inhibitory effect on topIIα phosphorylation: LoVo cells, at either TGI or IC50 concentrations over 6 or 24 hour treatment; for effect on topIIα phosphorylation: LoVo, 6 hours, KA39 TGI and IC50, KA25 TGI 13.8 μΜ, KA26 TGI 100 μΜ
[10] = system: topIIα phosphorylation (Ser1106); test: TopIIα phosphorylation cell-based ELISA, HT-29; parameters: species or system human; conditions: HT-29 cells, at either TGI or IC50 concentrations over 6 or 24 hour treatment
[11] = HT-29, IC50 concentration (KA39 19.5 μM), 24 hours
[12] = HT-29, TGI concentration (KA39 15.9 μM, etoposide 69 μM), 48 hours

GI50 [1]: 1.8 ± 0.39 µM | GI50 [2]: 9.5 ± 0.5 µM | GI50 [3]: 14 ± 0.5 µM | IC50 at 48 h [4]: > 100 µM | topoisomerase II reaction product on agarose gel [8]: linear DNA
SMILES: COc1cc([C@@H]2c3cc4c(cc3[C@@H](O[C@@H]3O[C@@H]5CO[C@@H](C)O[C@H]5[C@H](O)[C@H]3O)[C@H]3COC(=O)[C@H]23)OCO4)cc(OC)c1O [Etoposide, reference compound]
TGI (total 100% growth inhibition) [1]: 8 ± 0.5 µM | IC50 [1]: 27 ± 0.28 µM | TGI (total 100% growth inhibition) [2]: 69 ± 0.9 µM | IC50 [2]: > 100 µM | IC50 [3]: > 100 µM | GI50 [5]: 25 ± 0.3 µM | early apoptosis (Q4) ([6]; 48 hours): 51.12% | late apoptosis (Q2) ([6]; 48 hours): 18.84% | early apoptosis (Q4) ([6]; 72 hours): 42.01% | late apoptosis (Q2) ([6]; 72 hours): 30.48% | % of cells in G1 phase [7, 11]: 57.28% | % of cells in G2/M phase [7, 11]: 5.99% | % of cells in S phase [7, 11]: 16.50% | % of cells in SG (SubG1) phase [7, 11]: 20.23% | % of cells in G1 phase [7, 12]: 26.06% | % of cells in G2/M phase [7, 12]: 4.37% | % of cells in S phase [7, 12]: 13.10% | % of cells in SG (SubG1) phase [7, 12]: 55.80%

GI50 [1]: 11.4 ± 0.5 µM | GI50 [2]: 1 ± 0.3 µM | GI50 [3]: 8 ± 0.76 µM | IC50 at 48 h [4]: > 100 µM
SMILES: COc1cc(Cc2nnc3sc(/C=C/c4ccc(F)cc4)nn23)c(S(=O)(=O)N(C)C)cc1OC [KA25, (E)-2-((6-(4-Fluorostyryl)-[1,2,4]Triazolo[3,4-b][1,3,4]Thiadiazol-3-Yl)Methyl)-4,5-Dimethoxy-N,N-Dimethylbenzenesulfonamide]
TGI (total 100% growth inhibition) [1]: 65 ± 0.5 µM | IC50 [1]: > 100 µM | TGI (total 100% growth inhibition) [2]: >100 µM | IC50 [2]: > 100 µM | IC50 [3]: > 100 µM | GI50 [5]: 15 ± 0.9 µM | Selectivity: GI50, TGI and IC50 values, MRC5 cells versus cancer cell lines [5]: 3–5 times | maximum inhibitory effect on topIIα phosphorylation [9]: 47% | effect on topIIα phosphorylation [9]: less significant inhibition of topIIα phosphorylation | maximum inhibitory effect on topIIα phosphorylation [10]: 33%

GI50 [1]: 1.2 ± 0.81 µM | GI50 [2]: 2 ± 0.76 µM | GI50 [3]: 15 ± 0.8 µM | IC50 at 48 h [4]: > 100 µM
SMILES: COc1cc(Cc2nnc3sc(/C=C/c4ccc(Cl)cc4)nn23)c(S(=O)(=O)N(C)C)cc1OC [KA26, (E)-2-((6-(4-Chlorostyryl)-[1,2,4]Triazolo[3,4-b][1,3,4]Thiadiazol-3-Yl)Methyl)-4,5-Dimethoxy-N,N-Dimethylbenzenesulfonamide]
TGI (total 100% growth inhibition) [1]: >100 µM | IC50 [1]: > 100 µM | TGI (total 100% growth inhibition) [2]: >100 µM | IC50 [2]: > 100 µM | IC50 [3]: > 100 µM | GI50 [5]: 30 ± 0.9 µM | Selectivity: GI50, TGI and IC50 values, MRC5 cells versus cancer cell lines [5]: 3–5 times | maximum inhibitory effect on topIIα phosphorylation [9]: 18% | effect on topIIα phosphorylation [9]: did not affect the phosphorylation status of topIIα | maximum inhibitory effect on topIIα phosphorylation [10]: 50%

SMILES: COc1cc(Cc2nnc3sc(-c4cc([N+](=O)[O-])ccc4[N+](=O)[O-])nn23)c(S(=O)(=O)N(C)C)cc1OC [KA39, 2-((6-(2,5-Dinitrophenyl)-[1,2,4]Triazolo[3,4-b][1,3,4]Thiadiazol-3-Yl)Methyl)-4,5-Dimethoxy-N,N-Dimethylbenzenesulfonamide]
TGI (total 100% growth inhibition) [1]: 5 ± 0.76 µM | GI50 [1]: 3 ± 0.52 µM | IC50 [1]: 9 ± 0.76 µM | TGI (total 100% growth inhibition) [2]: 15.9 µM and 15.9 ± 0.55 µM | GI50 [2]: 11.5 ± 0.8 µM | IC50 [2]: 19.5 ± 0.9 µM | GI50 [3]: 2.2 ± 0.2 µM | IC50 [3]: 10.5 ± 0.15 µM | IC50 at 48 h [4]: 40.5 ± 0.76 µM | GI50 [5]: 15 ± 0.36 µM | Selectivity: GI50, TGI and IC50 values, MRC5 cells versus cancer cell lines [5]: 3–5 times | early apoptosis (Q4) ([6]; 48 hours): 17.35% | late apoptosis (Q2) ([6]; 48 hours): 13.12% | early apoptosis (Q4) ([6]; 72 hours): 20.68% | late apoptosis (Q2) ([6]; 72 hours): 20.96% | % of cells in G1 phase [7, 11]: 46.64% | % of cells in G2/M phase [7, 11]: 3.74% | % of cells in S phase [7, 11]: 21.52% | % of cells in SG (SubG1) phase [7, 11]: 27.06% | % of cells in G1 phase [7, 12]: 40.95% | % of cells in G2/M phase [7, 12]: 9.48% | % of cells in S phase [7, 12]: 14.66% | % of cells in SG (SubG1) phase [7, 12]: 33.51% | topoisomerase II reaction product on agarose gel ([8]; pHOT1 supercoiled DNA, KA39 0.1, 1.0, 7.5 and 20 μΜ, non-EB gel): induced the formation of supercoiled DNA in all concentrations used | maximum inhibitory effect on topIIα phosphorylation [9]: 60% | effect on topIIα phosphorylation [9]: enhanced the phosphorylation status of topIIα | maximum inhibitory effect on topIIα phosphorylation [10]: 76%
